Measured values as given in article PMC9786734 (Biomedical Chromatography, 2022).

What was measured:
[1] = Pilot pharmacokinetic and tissue distribution study in mice after oral EAI045; assay type: in vivo, mouse (FVB/NRj wild-type, female)
Outline: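 Five female FVB/NRj mice, 10–15 weeks old, fasted 3 h, then given one 20 mg/kg oral gavage dose. Vehicle: DMSO stock at 4 mg/ml, diluted with polysorbate 80–ethanol (1:1) and 5% glucose to 2 mg/ml. Tail-vein blood taken at 5, 15, 30 min, 1 and 2 h. At 4 h, cardiac puncture under isoflurane, then organs homogenised in 2% BSA. Cmax/Tmax observed; AUC0–t by trapezoidal rule; CL/F = dose/AUC0–t; mean ± SD.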

[2] = Short-term stability in mouse tissue homogenates; assay type: in vitro ADME
Outline: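 Blank homogenate made by homogenising the whole organ in ice-cold 2% (w/v) BSA in water. Medium QC (100 ng/ml) prepared by diluting high-QC plasma into the homogenate. Held 5 h at room temperature (n = 4), then acetonitrile protein precipitation with internal standard and LC–MS/MS quantification. Peak-area ratios were read from a 1/x²-weighted calibration line.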

[3] = Stability of methanolic stock solutions; assay type: physicochemical; settings: 1.5 months at −30°C, methanol
Outline: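 Single-analyte stocks (0.5 mg/ml in methanol, made from 300–500 µg of weighed solid) stored 1.5 months at −30°C, then reanalysed by LC–MS/MS.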

[4] = Stability in mouse plasma QC samples; assay type: in vitro ADME
Outline: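 Pooled female mouse lithium–heparin plasma QCs at high (1,500 ng/ml) and low (6 ng/ml) levels, as 10 µl portions (n = 4). Three conditions: room temperature for 5 and 24 h; three freeze–thaw cycles (1 h thaw at room temperature, 1 day at −30°C); and 1.5 months at −30°C. Quantified by LC–MS/MS after acetonitrile precipitation.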

[5] = female, FVB/NRj, mouse, plasma, po, 20 mg/kg

- concentration at 4 h ([1]; female, FVB/NRj, mouse, brain, po, 20 mg/kg): 9.8 ng/g
- concentration at 4 h ([1]; female, FVB/NRj, mouse, kidney, po, 20 mg/kg): 0.0308 µg/mL
- AUC(0-t) [1, 5]: 1.87 µg·h/mL
- Cmax [1, 5]: 1.52 µg/mL
- Tmax [1, 5]: 15 to 30 min
- half-life [1, 5]: 70.2 ± 12.6 min
- metabolite level compared with EAI045 (ratio) ([1]; pilot study, SIWC): ca. 5%
- metabolite level compared with EAI045 ([1]; pilot study, all matrices except SIWC): higher than 10%
- plasma concentration (chromatogram sample) ([1]; plasma sample from a single mouse, oral 20 mg/kg EAI045): 0.133 µg/mL
- time by which PIA was more abundant in plasma than the parent drug ([1]; plasma, oral 20 mg/kg EAI045, mice): ≤ 15 min
- absolute amount retrieved from SIWC ([1]; small intestine with contents, 4 h after oral 20 mg/kg EAI045, mice, data not shown): ~ 0.074 % of the EAI045 dose
- recovery at 5 h, 100 ng/ml ([2]; SIWC homogenate): 104 ± 3.4%
- recovery at 5 h, 100 ng/ml ([2]; brain homogenate): 99.7 ± 5.1%
- recovery at 5 h, 100 ng/ml ([2]; kidney homogenate): 99.4 ± 2.4%
- recovery at 5 h, 100 ng/ml ([2]; liver homogenate): 114 ± 10.9%
- recovery at 5 h, 100 ng/ml ([2]; lung homogenate): 107 ± 2%
- recovery at 5 h, 100 ng/ml ([2]; spleen homogenate): 107 ± 7.6%
- recovery of methanolic stock solution [3]: 98.3%
- recovery at 1.5 months, 6 ng/ml [4]: 110 ± 9.6%
- recovery at 1.5 months, 1500 ng/ml [4]: 90.8 ± 2.4%
- recovery at 5 h, 6 ng/ml [4]: 93.3 ± 1.8%
- recovery at 5 h, 1500 ng/ml [4]: 102 ± 4.1%
- recovery at 24 h, 6 ng/ml [4]: 101 ± 8.3%
- recovery at 24 h, 1500 ng/ml [4]: 100 ± 6.2%
SMILES: O=C(O)C(c1cc(F)ccc1O)N1Cc2ccccc2C1=O (stereo not drawn) [PIA, (5‐fluoro‐2‐hydroxyphenyl)(1‐oxo‐1,3‐dihydro‐2H‐isoindol‐2‐yl)acetic acid]
